In ChEMBL document CHEMBL1131623, “Newly synthesized L-enantiomers of 3'-fluoro-modified beta-2'-deoxyribonucleoside 5'-triphosphates inhibit hepatitis B DNA polymerases but not the five cellular DNA polymerases alpha, beta, gamma, delta, and epsilon nor HIV-1 reverse transcriptase” (J Med Chem, 1998):

What was measured:
DNA polymerase beta = DNA polymerase beta (Homo sapiens, UniProt P06746); experiment: Compound was evaluated for the inhibition of cellular DNA polymerase (beta)
Outline: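 HeLa-derived pol β (0.25 unit), 15 min at 37 °C, in 50 mM Tris-HCl pH 8.7, 100 mM KCl, 10 mM MgCl2, 1 mM DTT, 0.4 mg/mL BSA. TTP analogues were tested on poly(dA)·oligo(dT)15 with [3H]TTP. dCTP analogues used activated DNA, [3H]dCTP and the other three dNTPs. Read-out was [3H] incorporation.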

Hepatitis B virus = experiment: Compound was evaluated for 50% inhibition of HBV polymerases (Hepatitis B virus); type: functional, organism-based
Outline: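 Endogenous polymerase in virions pelleted from HBV- or DHBV-positive sera, resuspended in PBS and lysed with 2-mercaptoethanol/Nonidet P-40. Run 60 min at 37 °C in 50 mM Tris-HCl pH 8.1, 60 mM KCl, 40 mM MgCl2. Substrates were 100 μM each of the three unlabeled dNTPs plus 0.4 μM [3H]TTP or [3H]dCTP, chosen by analogue type.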

[1] = target: T1, DNA polymerase subunit gamma-1 (Homo sapiens, UniProt P54098); experiment: Compound was evaluated for the inhibition of cellular DNA polymerase (gamma)
T1 sequence (P54098 whole entry): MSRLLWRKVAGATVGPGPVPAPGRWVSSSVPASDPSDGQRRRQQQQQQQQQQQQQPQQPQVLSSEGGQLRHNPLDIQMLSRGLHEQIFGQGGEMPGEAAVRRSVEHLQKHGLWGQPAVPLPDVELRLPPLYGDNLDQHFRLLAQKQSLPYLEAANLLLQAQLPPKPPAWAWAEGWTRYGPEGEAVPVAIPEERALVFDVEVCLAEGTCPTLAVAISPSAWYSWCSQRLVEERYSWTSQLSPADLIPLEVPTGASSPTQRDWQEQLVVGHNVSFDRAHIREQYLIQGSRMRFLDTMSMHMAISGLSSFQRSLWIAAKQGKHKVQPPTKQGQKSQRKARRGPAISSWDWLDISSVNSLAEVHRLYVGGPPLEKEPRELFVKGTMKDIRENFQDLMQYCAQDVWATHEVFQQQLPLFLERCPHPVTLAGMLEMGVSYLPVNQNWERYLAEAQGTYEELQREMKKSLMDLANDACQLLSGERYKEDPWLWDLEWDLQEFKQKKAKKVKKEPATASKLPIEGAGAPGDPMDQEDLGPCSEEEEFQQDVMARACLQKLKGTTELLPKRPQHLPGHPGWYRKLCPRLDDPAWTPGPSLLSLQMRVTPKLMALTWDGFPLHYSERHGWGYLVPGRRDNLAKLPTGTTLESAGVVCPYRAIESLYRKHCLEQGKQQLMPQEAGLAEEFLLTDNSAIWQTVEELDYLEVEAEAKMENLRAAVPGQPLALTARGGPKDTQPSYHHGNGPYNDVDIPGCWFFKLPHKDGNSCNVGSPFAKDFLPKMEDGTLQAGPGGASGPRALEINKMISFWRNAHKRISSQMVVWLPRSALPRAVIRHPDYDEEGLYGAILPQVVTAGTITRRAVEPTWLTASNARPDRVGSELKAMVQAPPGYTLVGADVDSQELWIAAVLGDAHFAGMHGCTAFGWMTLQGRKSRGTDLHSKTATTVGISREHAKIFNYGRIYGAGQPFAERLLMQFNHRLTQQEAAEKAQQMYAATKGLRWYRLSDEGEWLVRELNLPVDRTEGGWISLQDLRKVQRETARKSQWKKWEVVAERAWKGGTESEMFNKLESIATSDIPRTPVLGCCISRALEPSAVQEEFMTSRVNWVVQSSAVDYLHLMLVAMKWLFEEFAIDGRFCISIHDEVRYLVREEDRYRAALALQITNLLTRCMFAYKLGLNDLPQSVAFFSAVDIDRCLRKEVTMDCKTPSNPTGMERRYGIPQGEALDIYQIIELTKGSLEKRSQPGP

[2] = target: Human immunodeficiency virus type 1 reverse transcriptase (Human immunodeficiency virus 1, UniProt Q72547); experiment: Compound was evaluated for 50% inhibition of HIV-RT (HIV reverse transcriptase)
Nucleic Acid = experiment: Compound was evaluated for the inhibition of cellular DNA polymerase (epsilon); type: nucleic-acid assay; conditions: Bos taurus
Outline: (§1)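 Calf thymus pols δ and ε (0.05 unit), 30 min at 37 °C, in 50 mM Bis-Tris pH 6.5, 6 mM MgCl2, 1 mM DTT, 250 μg/mL BSA. Templates were 3.5 μM poly(dA)·oligo(dT)15 with 10 μM [3H]TTP, or activated DNA with [3H]dCTP for dCTP analogues. δ assays also received recombinant PCNA at 10 μg/mL.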

[3] = Compound was evaluated for the inhibition of cellular DNA polymerase (delta); outline: as §1
[4] = target: T2, DNA polymerase alpha catalytic subunit (Homo sapiens, UniProt P09884); experiment: Compound was evaluated for the inhibition of cellular DNA polymerase (alpha)
T2 sequence (P09884 whole entry): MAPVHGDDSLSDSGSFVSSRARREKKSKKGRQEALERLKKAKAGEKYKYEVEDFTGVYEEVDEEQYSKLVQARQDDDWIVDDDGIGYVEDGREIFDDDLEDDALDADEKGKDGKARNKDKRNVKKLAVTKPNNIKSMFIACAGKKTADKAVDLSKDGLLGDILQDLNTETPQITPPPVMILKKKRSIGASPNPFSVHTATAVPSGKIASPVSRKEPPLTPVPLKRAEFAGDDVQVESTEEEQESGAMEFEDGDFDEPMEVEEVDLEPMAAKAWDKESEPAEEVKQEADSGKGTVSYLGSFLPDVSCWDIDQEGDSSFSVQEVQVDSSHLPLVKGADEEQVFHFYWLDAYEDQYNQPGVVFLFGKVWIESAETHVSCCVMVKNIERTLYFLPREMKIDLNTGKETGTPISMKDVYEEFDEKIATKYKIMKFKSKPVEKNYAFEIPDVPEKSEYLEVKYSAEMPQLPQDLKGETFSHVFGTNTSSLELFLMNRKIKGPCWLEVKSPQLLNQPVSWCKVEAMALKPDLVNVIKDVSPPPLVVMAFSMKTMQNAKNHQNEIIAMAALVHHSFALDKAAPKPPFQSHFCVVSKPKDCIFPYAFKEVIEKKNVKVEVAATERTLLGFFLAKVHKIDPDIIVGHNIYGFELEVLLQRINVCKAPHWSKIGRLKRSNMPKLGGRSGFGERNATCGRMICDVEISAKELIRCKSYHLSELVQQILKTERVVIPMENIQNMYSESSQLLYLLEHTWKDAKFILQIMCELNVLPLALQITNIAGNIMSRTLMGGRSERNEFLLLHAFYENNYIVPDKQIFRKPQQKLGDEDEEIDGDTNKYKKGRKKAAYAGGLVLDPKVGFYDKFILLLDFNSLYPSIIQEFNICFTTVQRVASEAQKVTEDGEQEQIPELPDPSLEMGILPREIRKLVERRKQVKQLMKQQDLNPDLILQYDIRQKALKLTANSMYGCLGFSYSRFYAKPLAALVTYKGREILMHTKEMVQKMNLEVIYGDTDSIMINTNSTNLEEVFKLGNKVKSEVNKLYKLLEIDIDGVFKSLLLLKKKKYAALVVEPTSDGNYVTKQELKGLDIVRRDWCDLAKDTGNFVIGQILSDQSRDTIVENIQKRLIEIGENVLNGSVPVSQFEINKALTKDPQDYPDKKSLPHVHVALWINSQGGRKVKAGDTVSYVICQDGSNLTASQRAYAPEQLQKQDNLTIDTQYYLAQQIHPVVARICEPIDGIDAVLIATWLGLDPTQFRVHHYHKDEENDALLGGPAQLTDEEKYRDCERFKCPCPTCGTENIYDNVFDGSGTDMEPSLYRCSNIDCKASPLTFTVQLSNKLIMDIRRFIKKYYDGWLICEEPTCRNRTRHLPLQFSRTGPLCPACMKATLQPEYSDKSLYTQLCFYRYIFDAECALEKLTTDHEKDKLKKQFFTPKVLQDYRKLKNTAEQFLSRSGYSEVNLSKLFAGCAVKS

| Compound | IC50 (DNA polymerase beta) [nM] | IC50 (Hepatitis B virus) [nM] | IC50 [1] [nM] | IC50 [2] [nM] | IC50 (Nucleic Acid) [µM] | IC50 [3] [µM] | IC50 (Hepatitis B virus; Hepatitis B virus) [nM] | IC50 [4] [µM] |
| --- | --- | --- | --- | --- | --- | --- | --- | --- |
| O=c1ccn([C@@H]2C[C@@H](F)[C@H](COP(=O)(O)OP(=O)(O)OP(=O)(O)O)O2)c(=O)[nH]1 (stereo in doubt) | 3000 | – | 3500 | 70 | > 100 | > 100 | 25000 | – |
| Cc1cn([C@@H]2C[C@@H](F)[C@H](COP(=O)(O)OP(=O)(O)OP(=O)(O)O)O2)c(=O)nc1N (stereo in doubt) | 1000 | 30 | 500 | 600 | > 100 | 100 | – | > 200 |
| Cc1cn([C@@H]2C[C@@H](F)[C@H](COP(=O)(O)OP(=O)(O)OP(=O)(O)O)O2)c(=O)[nH]c1=O (stereo in doubt; 16) | > 200000 | – | > 100000 | 100000 | > 100 | > 200 | 250 | – |
| O=c1ccn([C@@H]2C[C@@H](F)[C@H](COP(=O)(O)OP(=O)(O)OP(=O)(O)O)O2)c(=O)[nH]1 (stereo in doubt; 17) | > 100000 | 35000 | > 100000 | > 200000 | – | > 200 | – | – |
| Nc1ccn([C@@H]2C[C@@H](F)[C@H](COP(=O)(O)OP(=O)(O)OP(=O)(O)O)O2)c(=O)n1 (stereo in doubt; 18) | > 100000 | 7000 | > 50000 | > 100000 | > 100 | > 200 | – | – |
| Cc1cn([C@@H]2C[C@@H](F)[C@H](COP(=O)(O)OP(=O)(O)OP(=O)(O)O)O2)c(=O)nc1N (stereo in doubt; 19) | > 200000 | 1900 | > 50000 | > 100000 | – | > 200 | – | > 200 |

Continued by falling IC50 (DNA polymerase beta), values first:

| IC50 (DNA polymerase beta) [nM] | IC50 (Hepatitis B virus) [nM] | IC50 [1] [nM] | IC50 [2] [nM] | IC50 (Nucleic Acid) [µM] | IC50 [3] [µM] | IC50 (Hepatitis B virus; Hepatitis B virus) [nM] | IC50 [4] [µM] | Compound |
| --- | --- | --- | --- | --- | --- | --- | --- | --- |
| 2200 | 150 | 1500 | 50 | – | – | – | – | Cc1cn([C@@H]2C[C@@H](F)[C@H](COP(=O)(O)OP(=O)(O)OP(=O)(O)O)O2)c(=O)[nH]c1=O (stereo in doubt) |
| 1000 | 500 | 2000 | 500 | – | > 100 | – | – | Nc1ccn([C@@H]2C[C@@H](F)[C@H](COP(=O)(O)OP(=O)(O)OP(=O)(O)O)O2)c(=O)n1 (stereo in doubt) |
